Results as given in ChEMBL document CHEMBL1127790, “Photodynamic antitumor agents: beta-methoxyethyl groups give access to functionalized porphycenes and enhance cellular uptake and activity” (J Med Chem, 1994).

Tests used:
[1] = organism: Mus musculus; assay: Cellular uptake kinetics of Porphycenes saturation cell level (cs) in SSK2 murine fibrosarcoma cells; assay type: ADME
Summary of the method: (§1)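 Murine fibrosarcoma cells (SSK2, C3H mouse-derived; MEM/5% FCS, 37 °C, 5% CO2), 2.5 × 10^5 plated and grown 18 h. Then 2 µM porphycene in DOPC liposomes diluted in MEM, incubated at 37 °C for varying times. Cells washed, trypsinized, counted, pelleted. Extraction with methanol then acetonitrile containing diphenylanthracene internal standard. Fluorescence read at ex 370 nm against calibration plots. Saturation level from monoexponential fit.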

[2] = Cellular uptake kinetics of Porphycenes saturation cell level (cs); assay type: ADME; summary of the method: as §1
[3] = organism: Mus musculus; assay: Tested for phototoxic activity of compound on SSK2 cultivated murine fibrosarcoma cells; assay type: ADME, cell-based; details: light or radiation study, read-out: LD50 (the source's name)
Summary of the method: (§2)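 SSK2 murine fibrosarcoma cells (C3H origin), 3 × 10^5 cells/dish after 18 h attachment, incubated 4 h at 37 °C/5% CO2 with sensitizer in DPPC liposomes (DPPC/sensitizer 100:1) diluted in MEM. Cells washed, irradiated in PBS with laser light at 20 mW/cm2 for 250 s (5 J/cm2), then kept 18 h in MEM/10% FCS. Viability by trypan blue exclusion, as percent of MEM-only controls, ≥5 dishes per point. LD50 in incubation medium by probit analysis.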

[4] = organism: Mus musculus; assay: Tested for phototoxic activity of compound on SSK3 cultivated murine fibrosarcoma cells; assay type: ADME, cell-based; details: light or radiation study, read-out: LD50 (the source's name)
[5] = organism: Mus musculus; assay: Tested for Photodynamic activity of Sensitizers for cultivated SSK2 cells; assay type: ADME, cell-based; details: read-out: LD50 (the source's name); summary of the method: as §2
[6] = (§3) Tested for Photodynamic activity of Sensitizers, lethal dose concentration in incubation media as obtained by probit analysis of SSK3 fibrosarcoma cells; assay type: ADME; details: Mus musculus, light or radiation study; read-out: LD50 (the source's name); summary of the method: as §2
[7] = organism: Mus musculus; assay: Cellular uptake kinetics of Porphycenes saturation cell level (cs)in SSK2 murine fibrosarcoma cells; assay type: ADME; summary of the method: as §1
[8] = organism: Mus musculus; assay: Cellular uptake kinetics of Porphycenes saturation cell level (cs) in SSK3 murine fibrosarcoma cells; assay type: ADME; summary of the method: as §1
[9] = organism: Mus musculus; assay: as §3; assay type: ADME, cell-based; details: in vivo, read-out: LD50 (the source's name); summary of the method: as §2

## CCCC1=Cc2nc1ccc1[nH]c(cc1CCC)c1nc(ccc3[nH]c2cc3CCC)C(CCC)=C1
[1]
  Cell saturation: 1.5 pM (10e5*cells)-1

## COCCC1=Cc2nc1ccc1[nH]c(cc1CCOC)c1nc(ccc3[nH]c2cc3CCOC)C(CCO)=C1
[2]
  Cell saturation: 9.3 pM (10e5*cells)-1
[3]
  CC50: 90 nM
[4]
  CC50: 9.1 nM

## COCCC1=Cc2nc1ccc1[nH]c(c3nc(ccc4[nH]c2cc4CCOC)C(CCOC)=C3)c2c(C(=O)OC)c(C(=O)O)ccc12
[2]
  Cell saturation: 7.3 pM (10e5*cells)-1
[5]
  CC50: 130 nM
[6]
  CC50: 13 nM

## COCCC1=Cc2nc1ccc1[nH]c(cc1CCOC)c1nc(ccc3[nH]c2cc3CCOC)C(CCOC)=C1
[3]
  CC50: 8.5 nM
[7]
  Cell saturation: 9.3 pM (10e5·cells)-1

## CCCC1=Cc2nc1ccc1[nH]c(cc1CCO)c1nc(ccc3[nH]c2cc3CCC)C(CCO)=C1
[8]
  Cell saturation: 26 pM (10e5*cells)-1

## CCCC1=Cc2nc1ccc1[nH]c(cc1CCC)c1nc(c(OC(C)=O)cc3[nH]c2cc3CCC)C(CCC)=C1
[1]
  Cell saturation: 1.2 pM (10e5*cells)-1
[3]
  CC50: 110 nM

## C=CC1=C(C)c2cc3[nH]c(cc4nc(cc5[nH]c(cc1n2)c(C)c5CCC(=O)O)C(CCC(=O)O)=C4C)c(C)c3C=C [PROTOPORPHYRIN DISODIUM]
[5]
  CC50: 19000 nM
[9]
  CC50: 1900 nM

## CCCC1=Cc2nc1ccc1[nH]c(cc1CCOC)c1nc(ccc3[nH]c2cc3CCC)C(CCOC)=C1
[8]
  Cell saturation: 14 pM (10e5*cells)-1
